Reference: ChEMBL document CHEMBL3045934, “Acaricidal activity of constituents identified in Foeniculum vulgare fruit oil against Dermatophagoides spp. (Acari: Pyroglyphidae)” (J Agric Food Chem, 2004)

Assays:
[1] = system: Dermatophagoides farinae; assay: Acaricidal activity against 7 to 10 day-old Dermatophagoides farinae adult after 24 hr by microscopy; format: functional
Summary of the method: (§1)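 Mites exposed by direct contact in a lidded container, held at 25 ± 1 °C, 75% relative humidity, in darkness. Mortality scored 24 h after treatment under a binocular microscope (20×). Untreated controls run alongside. Three replicates per treatment. LD50 derived by probit analysis.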

[2] = system: Dermatophagoides pteronyssinus; assay: Ratio of benzyl benzoate LD50 to compound LD50 for 7 to 10 day-old Dermatophagoides pteronyssinus adult after 24 hr by microscopy; format: functional
[3] = system: Dermatophagoides pteronyssinus; assay: Acaricidal activity against 7 to 10 day-old Dermatophagoides pteronyssinus adult after 24 hr by microscopy; format: functional; summary of the method: as §1
[4] = system: Dermatophagoides farinae; assay: Ratio of benzyl benzoate LD50 to compound LD50 for 7 to 10 day-old Dermatophagoides farinae adult after 24 hr by microscopy; format: functional
[5] = Acute toxicity in po dosed Rattus norvegicus (rat); format: organism-based; conditions: in vivo

SMILES | LD50 [1] | Ratio [2] | LD50 [3] | Ratio [4] | LD50 [5]
COc1ccc(C=O)cc1 | 11.3 mg/m2 | 6.7 | 10.1 mg/m2 | 7.9 | 
CC1(C)C(=O)[C@@]2(C)CCC1C2 [(+)-FENCHONE] | 38.9 mg/m2 | 1.6 | 43.2 mg/m2 | 2.3 | 
CC1(C)C(=O)[C@]2(C)CCC1C2 [(-)-FENCHONE] | 41.8 mg/m2 | 1.4 | 48.7 mg/m2 | 2.1 | 
O=C(OCc1ccccc1)c1ccccc1 [BENZYL BENZOATE] | 89.2 mg/m2 |  | 67.5 mg/m2 |  | 
C=CCc1ccc(OC)cc1 [ESTRAGOLE] | 413.3 mg/m2 | 0.2 | 389.9 mg/m2 | 0.2 | 
CC12CCC(C1)C(C)(C)C2=O (centres undefined) [FENCHONE] |  |  |  |  | 6160 mg/kg
